Source: PubChem (several laboratories)
An excerpt weighted towards active compounds, which were near 1.9% of everything screened.
MC4R ag barr: human MC4R agonism via beta-arrestin; actives 0.98% (n = 360,000); U2OS MC4R beta-arrestin complementation, luminescence; percent of melanotan II response, DMSO zero; activation, % at 8.9 µM; AID 540308;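 active means activation above a per-plate cutoff, the mean activation of sample wells on that plate plus 3 SD, cut at about 8% in these data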
NTR1 ag: NTR1 (human) agonism | P30989 | NTR1-U2OS beta-arrestin-GFP spot imaging, agonist mode | activation, % at 20 µM | actives 0.17% (n = 330,000) | AID 493036;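 active means activation at or above 40% of the spot to cytoplasm intensity ratio, with at least 20 cells analyzed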
Target sequence (P30989 whole entry, looked up): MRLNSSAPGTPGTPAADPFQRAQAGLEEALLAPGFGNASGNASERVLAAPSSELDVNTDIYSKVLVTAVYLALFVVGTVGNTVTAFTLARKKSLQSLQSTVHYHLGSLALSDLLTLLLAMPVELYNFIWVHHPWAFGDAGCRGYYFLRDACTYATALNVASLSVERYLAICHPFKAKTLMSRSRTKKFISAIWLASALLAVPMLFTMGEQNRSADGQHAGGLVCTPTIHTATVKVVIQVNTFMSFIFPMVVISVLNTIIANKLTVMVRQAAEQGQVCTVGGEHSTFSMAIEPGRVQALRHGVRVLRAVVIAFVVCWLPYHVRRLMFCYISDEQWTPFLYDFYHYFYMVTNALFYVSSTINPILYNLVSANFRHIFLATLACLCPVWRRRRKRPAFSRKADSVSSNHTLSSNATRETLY
MC4R antag cAMP: blocks human MC4R cAMP signaling | P32245 | MC4R-expressing cells, MTII-stimulated cAMP, LANCE TR-FRET | inhibition, % at 6.5 µM | actives 0.48% (n = 360,000) | AID 540295;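 active means inhibition above its plate's cutoff, the mean of tested wells on that plate plus 3 SD, cut at about 29% in these data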
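Assay system: U2OS-MC4R stable cell line; Also added: Melanotan II; Technique: Eu-cAMP/anti-cAMP TR-FRET, emission 671 nm; Times: 30-min compound, 1-h challenge, 1-h detection, room temperature.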
TLR4-MyD88 BLA: blocks binding of human TLR4 to MyD88. inhibition, % at 8.4 µM. AID 861. actives 0.18% (n = 200,000). O00206+Q99836. HeLa CL3-4 TLR4/MyD88 BLA complementation, FRET ratio; in the data active means inhibition above about 25%
NOD2 RIPK2 PPI: NOD2-RIPK2 protein interaction inhibition; AID 624267; actives 0.38% (n = 360,000); inhibition, % at 4.98 µM; CHO BLA complementation NOD2-RIPK2, CCF4 ratio; in the data active means inhibition above about 21%
TLR9-MyD88 inh: inhibitors of human TLR9-MyD88 binding. inhibition, % at 4.98 µM. actives 0.21% (n = 340,000). AID 504734. Q9NR96+Q99836. CHO BLA complementation TLR9-MyD88, CCF4 FRET ratio;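 active means inhibition above the mean over all tested compounds plus 3 SD, cut at about 21% in these data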
Large screens that a line does not name were inactive.

COc1cc(CCCN2C(N)=NC[C@H]2Cc2ccc(O)cc2)cc(OC)c1OC	none (no result: TLR4-MyD88 BLA)
Cc1csc2c(=O)sc(NC(=O)c3cccs3)nc12	MC4R ag barr 8.5 (no result: TLR4-MyD88 BLA, TLR9-MyD88 inh)
NC(=O)C1(N2CCCCC2)CCN(C(=S)Nc2ccc(F)cc2)CC1	MC4R ag barr 8.5
COc1ccccc1CN(C(=O)CNC(=O)c1ccco1)C(C(=O)NCC1CCCO1)c1ccccc1 (stereo not drawn)	none (no result: TLR4-MyD88 BLA)
CC(=O)c1cc(Cl)ccc1OC(=O)c1ccco1	none
CN=C1SC(CC(=O)Nc2ccccc2F)C(=O)N1C (stereo not drawn)	none
CC(=O)Nc1cc(-c2cccc(C(=O)N(C)C)c2)cn2c(-c3ccc(F)cc3)cnc12	MC4R ag barr 9.0 (no result: NTR1 ag, TLR4-MyD88 BLA, TLR9-MyD88 inh)
O=C(CBr)c1ccc([N+](=O)[O-])c(CS(=O)(=O)c2ccc(Cl)cc2)c1	MC4R antag cAMP 34.4 (no result: TLR4-MyD88 BLA)
O=C(O)c1ccccc1C(=O)c1ccc(-c2ccccc2)cc1	none (no result: TLR4-MyD88 BLA)
Cc1cc(N2C(=O)C=CC2=O)c([N+](=O)[O-])cc1C	NOD2 RIPK2 PPI 21.9
O=C(C1=C[C@@H](c2ccc(Br)cc2)C[C@@H](OCc2ccc(CO)cc2)O1)N1CCN(Cc2ccc3c(c2)OCO3)CC1	none
Cc1cccc(N(Cc2ccccc2)C(=O)CCl)c1	MC4R ag barr 21.8 (no result: NTR1 ag)
O=C(COC(=O)c1ccccc1)Nc1cc(S(=O)(=O)N2CCCCCC2)ccc1Cl	MC4R ag barr 8.8 (no result: TLR4-MyD88 BLA)
O=C(Nc1nccs1)c1cc2sccc2n1Cc1ccc(F)cc1	MC4R ag barr 8.9
O=C(COC(=O)/C=C/c1ccccc1Cl)NC(=O)NCc1ccccc1	MC4R ag barr 8.4 (no result: TLR4-MyD88 BLA)
Cc1csc(NC(=O)CSc2nc3sc(C)c(C)c3c(=O)[nH]2)n1	none
CC1OC(CC(=O)O)CC2=C1C(=O)c1c(O)cccc1C2=O (stereo not drawn)	MC4R antag cAMP 40.4, NOD2 RIPK2 PPI 78.0 (no result: NTR1 ag, TLR4-MyD88 BLA)
CC(=O)Nc1cc(-c2ccccc2F)cn2c(-c3ccccc3)cnc12	MC4R ag barr 8.3 (no result: NTR1 ag, TLR4-MyD88 BLA, TLR9-MyD88 inh)
CCCCn1c(/N=C/c2c[nH]c3ccccc23)nc2ccccc21	none
Cc1ccc(C(=O)N/C(=C\c2ccco2)C(=O)NCCN2CCOCC2)cc1C	MC4R ag barr 8.4 (no result: TLR4-MyD88 BLA)
COc1ccc(-c2csc3ncnc(NCCO)c23)cc1	none (no result: TLR4-MyD88 BLA)
CCNC(=S)Nc1cc(OCC)c(NC(=O)c2cccs2)cc1OCC	none (no result: NTR1 ag)
Cc1cccc(NC(=O)c2ccc(S(=O)(=O)N3CCOCC3)cc2)n1	none
O=C(CSc1nc2cc(Cl)ccc2s1)NCc1ccc2c(c1)OCO2	MC4R ag barr 9.5
COc1ccccc1NC(=O)C(=O)NCCC1CCCCN1S(=O)(=O)c1ccc(F)cc1 (stereo not drawn)	none (no result: TLR4-MyD88 BLA)
CCCOc1ccc(Cl)cc1/C=C1/C(=O)ON=C1C	none (no result: TLR4-MyD88 BLA)
Cc1ccc2oc(-c3cccc(NC(=O)Cc4cccs4)c3)nc2c1	MC4R ag barr 13.3
CC(=O)Nc1cc(-c2cccc(F)c2)cn2c(-c3ccccc3)cnc12	MC4R ag barr 9.4 (no result: NTR1 ag, TLR4-MyD88 BLA, TLR9-MyD88 inh)
COc1ccc([N+](=O)[O-])cc1C1NN=C(c2ccccc2O)S1 (stereo not drawn)	MC4R ag barr 10.5
O=C(COC(=O)/C=C/c1cc(Br)ccc1F)Nc1ccc2[nH]c(=O)[nH]c2c1	MC4R ag barr 8.9 (no result: TLR4-MyD88 BLA)
CCOc1ccc(C(=O)Cc2cc(OC)c(OC)cc2[N+](=O)[O-])cc1	MC4R ag barr 12.1
Cc1cccn2c(=O)c3cc(C(=O)NCCc4ccccc4)c(=N)n(Cc4ccco4)c3nc12	NTR1 ag 57.1 (no result: TLR4-MyD88 BLA)
COc1ccc(CNC[C@@H](CCCCN(C)Cc2ccc(OC)cc2)N2C[C@H](c3ccccc3)N(CCc3ccc(Cl)c(Cl)c3)C(=O)C2=O)cc1	MC4R ag barr 25.0, MC4R antag cAMP 30.0, NOD2 RIPK2 PPI 28.8
O=c1[nH]c(Cc2cccc(C(F)(F)F)c2)nc2ccccc12	MC4R ag barr 9.0 (no result: TLR4-MyD88 BLA)
Nc1ccc(-c2nc3ccc(C(=O)O)cc3s2)cc1	none (no result: NTR1 ag)
O=C(NCC1OCCc2ccccc21)c1ccc(NC(=O)c2cccc(Br)c2)cc1 (stereo not drawn)	MC4R ag barr 9.5
Cc1ccc(C(=O)N2CCC(C)CC2)cc1C	none
CN(C)C(=O)c1cccc(-c2cnc3c(NC=O)cc(-c4ccc(N(C)C)cc4)cn23)c1	MC4R ag barr 8.6 (no result: NTR1 ag, TLR4-MyD88 BLA, TLR9-MyD88 inh)
